{
  "source": "paper PMC11244656",
  "about": "(International journal of pharmaceutics, 2021)",
  "key": {"[1]": {"settings": "rats, lipid-free formulation; cited from earlier work"}, "human plasma-derived CM": {"tested_on": "human plasma-derived CM", "assay": "CM association assay with human plasma-derived CM", "assay_type": "in vitro ADME", "settings": "1.75 μM, TG 1 mg/mL, 37°C, 1 hour, n = 9", "in_short": "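Chylomicrons came from volunteers on no medicines in the prior week, 3–4 h after a high-fat meal. Blood in K2-EDTA was centrifuged (1,160 g, 15°C, 10 min), then the plasma was ultracentrifuged (268,350 g, 15°C, 35 min). The top CM layer was diluted in PBS to 1 mg/mL TG (enzymatic kit) and held at 4°C ≤24 h. It was spiked to 1.75 μM final, stirred 1 h at 37°C and re-isolated.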"}, "[2]": {"assay": "Biodistribution study to mesenteric lymph and MLNs in rats", "assay_type": "in vivo", "settings": "rat, oral 5 mg/kg; for levels in MLNs compared to plasma: tmax-1h and tmax"}, "[3]": {"assay": "Pharmacokinetic study in rats", "assay_type": "in vivo", "settings": "male, Sprague Dawley, rat, plasma", "in_short": "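Male Sprague Dawley rats (275–300 g) had jugular vein cannulas placed under isoflurane, recovered 2 nights and were fasted up to 16 h. IV bolus was given in propylene glycol–water–ethanol (70:20:10). Oral gavage used the same vehicle or sesame oil. Plasma was sampled to 24 h and assayed by HPLC-UV (263 nm, internal standard, 5–15000 ng/mL). Non-compartmental analysis; n = 5 IV, 3 or 6 oral.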"}, "[4]": {"tested_on": "artificial CM-like emulsion (Intralipid)", "assay": "CM association assay with artificial CM-like emulsion", "assay_type": "in vitro ADME", "settings": "1.75 μM, TG 1 mg/mL, 37°C, 1 hour, n = 22", "in_short": "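Intralipid 20% was diluted in PBS to 1 mg/mL triglyceride. A 2 mL volume was spiked from a 1 mg/mL propylene glycol–ethanol (99:1) stock to give 1.75 μM final. It was stirred at 170 rpm, 37°C, for 1 h. The emulsion was then re-isolated by density gradient ultracentrifugation and drug content measured by HPLC-UV.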"}},
  "data": [
    {"smiles": "CCC[C@@]1(CCc2ccccc2)CC(O)=C([C@H](CC)c2cccc(NS(=O)(=O)c3ccc(C(F)(F)F)cn3)c2)C(=O)O1", "note": "[TPV, tipranavir]", "values": [
      {"measurement": "oral bioavailability", "setting": "[1]", "value": 30, "unit": "%"},
      {"measurement": "association with natural human plasma-derived CM", "setting": "human plasma-derived CM", "value": 66.7, "unit": "%"},
      {"measurement": "concentration in mesenteric lymph fluid compared to plasma", "setting": "[2]; LCT-based formulation, tmax-1h (2 h) and tmax (3 h)", "value": "three-fold higher"},
      {"measurement": "levels in MLNs compared to plasma", "setting": "[2]; LCT-based formulation", "value": "comparable"},
      {"measurement": "levels in MLNs compared to plasma", "setting": "[2]; lipid-free formulation", "value": "comparable"},
      {"measurement": "C0", "setting": "[3]; iv, 1 mg/kg", "value": 17600, "unit": "ng/mL"},
      {"measurement": "Vd", "setting": "[3]; iv, 1 mg/kg", "value": "0.903 ± 0.204", "unit": "L/kg"},
      {"measurement": "clearance", "setting": "[3]; iv, 1 mg/kg", "value": 4.55, "unit": "mL/min/kg"},
      {"measurement": "Tmax", "setting": "[3]; po, 5 mg/kg", "value": 3, "unit": "h"},
      {"measurement": "association with artificial CM-like emulsion (Intralipid)", "setting": "[4]", "value": 31.6, "unit": "%"}
    ]}
  ]
}
